OX1R antag-1 – antagonists of human orexin 1 receptor; CHO/OX1R cells, Fluo-8 calcium fluorescence, orexin A; 0.43% of 330,000 active; inhibition, % at 5 µM;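 active = inhibition above its plate's threshold, mean inhibition of all tested compounds on the plate plus 3 SD, cut at about 37% in these data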
Target sequence (O43613 whole entry, looked up): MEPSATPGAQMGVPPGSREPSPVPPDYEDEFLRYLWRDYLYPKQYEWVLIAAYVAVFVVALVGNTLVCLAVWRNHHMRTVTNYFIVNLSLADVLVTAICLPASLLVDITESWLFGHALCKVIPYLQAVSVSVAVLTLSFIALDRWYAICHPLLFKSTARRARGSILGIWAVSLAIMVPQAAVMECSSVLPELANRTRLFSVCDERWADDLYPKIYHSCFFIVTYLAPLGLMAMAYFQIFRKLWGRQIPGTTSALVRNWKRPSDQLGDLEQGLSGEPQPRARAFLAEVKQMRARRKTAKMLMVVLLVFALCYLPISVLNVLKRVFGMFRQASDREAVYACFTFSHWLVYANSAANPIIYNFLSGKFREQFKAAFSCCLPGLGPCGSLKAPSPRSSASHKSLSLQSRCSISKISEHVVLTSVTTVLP
OX1R antag-2 – blocks the human orexin 1 receptor | AID 485270 | O43613 | OX1R-expressing cells, FRET antagonist read-out | 1.8% of 330,000 active | inhibition, % at 6.6 µM; in the data active = inhibition mostly above about 38%, no sharp cut-off; inactive = mostly below about 40%
TAAR1 antag – antagonists of human TAAR1; AID 624466; 1.5% of 360,000 active; inhibition, % at 3 µM; CHO RD-HGA16 TAAR1, Fluo-8 calcium fluorescence, antagonist;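 active = inhibition above a per-plate cutoff, the mean inhibition of test compounds on that plate plus 3 SD, cut at about 49% in these data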
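Material: RD-HGA16 CHO cells with stable hTAAR1 and Gα16; Dosing: single nominal final test compound concentration of 3 µM; Schedule: seeding 17-24 h prior, 75-min 37 °C, 30-min RT dye loading; Detection: kinetic Fluo-8 calcium fluorescence measurement; Measure: % inhibition from peak post-agonist over basal fluorescence ratio; Benchmarks: vehicle and agonist controls.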
TAAR1 agonist – agonists of human TAAR1; Q96RJ0; CHO RD-HGA16 TAAR1, Fluo-8 calcium fluorescence; vehicle wells 0%, saturating PEA agonist 100%; activation, % at 3 µM; 0.99% of 360,000 active; AID 624467;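 active = activation above the mean activation of all test compounds in the run plus 3 SD, cut at about 38% in these data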
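Test system: RD-HGA16 (CHO) cells co-expressing Gα16 and hTAAR1 / Benchmarks: DMSO vehicle as 0%, PEA at EC100 as 100% / Repeats: no replicates (n 1) / Measure: % activation from peak over basal fluorescence ratio, DMSO-to-PEA scaled / Timing: 17-24 h plating, Fluo-8 75 min 37 °C, 30 min RT / Technique: kinetic Fluo-8 calcium fluorescence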
GPR7 antag – blocks human GPR7 receptor signaling; P48145; GPR7-expressing cells, fluorescence antagonist assay; inhibition, % at 4.4 µM; 1.1% of 290,000 active; AID 1861; in the data active = inhibition above about 16%, passing the limit was not always enough;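 also: cells stimulated with the agonist NPW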
CHO parental Ca – counter-screen: ATP calcium response change in parental CHO cells | parental CHO-K1, ATP-induced calcium, Fluo-8 fluorescence | inhibition, % at 5.6 µM | 0.63% of 330,000 active;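 active = inhibition above that plate's mean sample inhibition plus 3 SD, cut at about 26% in these data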
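material = parental CHO cells | also added = ATP as calcium-mobilizing challenge | dosing = single point at 5.6 µM | detection = intracellular calcium via Fluo-8 no-wash fluorescent dye | read-out = % inhibition | benchmarks = low control ATP plus DMSO, high control DMSO only | repeats = one well per compound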
A number is an active result; 0 = inactive; - = not tested or not shown. Compounds with a hit are over-represented: about 4.6% of the library has one in this group of screens.

SMILES	OX1R antag-1	OX1R antag-2	TAAR1 antag	TAAR1 agonist	GPR7 antag	CHO parental Ca
O=C(NCCCN1CCOCC1)C(=O)N/N=C/c1cccc2ccccc12	0	49.0	0	0	0	0
Cc1cc(C)c2cc(CN(CCCO)S(=O)(=O)c3ccccc3F)c(=O)[nH]c2c1	0	0	0	0	0	0
CCOC(=O)c1c(NC(=O)CSc2nc3ccccc3s2)sc(C(C)=O)c1C	0	0	0	0	0	36
CC(C)CCn1c(Br)nc2c1c(=O)n(CC(N)=O)c(=O)n2C	0	0	0	0	0	0
CC1(c2nnc(-c3ccncc3)o2)CC(c2c(Cl)cccc2Cl)=NO1 (centres undefined)	0	0	0	0	-	0
Cn1cc(-c2cccc(C(F)(F)F)c2)cc(C#N)c1=O	0	0	0	0	0	0
Fc1cccc2sc(Nc3nnc(-c4ccco4)o3)nc12	0	0	0	0	0	41
CN(C)/C=C(\c1cnc(Cl)s1)S(=O)(=O)c1ccccc1	0	0	0	0	0	0
COC(=O)Nc1nn(-c2ccc(Cl)cc2)c(=O)c(C#N)c1C	0	59	0	0	0	0
O=S(=O)(c1ccc(SCCOc2cccc(Br)c2)nc1)N1CCCC1	0	0	0	0	-	0
CCOC(=O)CSc1nc(-c2ccccc2)nc2ccccc12	0	38	0	0	0	0
COn1c(=O)c(-c2ccc(Cl)cc2)[n+]([O-])c2ccccc21	0	53	0	0	0	0
O=C(CN1CCSc2ccccc21)NCCCc1ccccc1	0	0	0	0	0	0
C=CCn1c(O)c2ccc(C(=O)N=NC(=O)COc3ccccc3F)cc2c1O	0	57.6	0	0	-	0
O=C(Nc1cccc(-c2nnc(-c3ccco3)o2)c1)c1ccccc1	0	0	0	0	0	0
CCOc1cccc2cc(-c3nnc(NCc4ccco4)s3)c(=O)oc12	0	46	0	0	0	0
COc1ccc(OC)c(NC(=O)c2ccccc2NS(=O)(=O)c2cccc3cccnc23)c1	0	64	0	0	0	0
CCNS(=O)(=O)c1ccc(S(=O)(=O)N(Cc2ccccn2)C2CCCCC2)cc1	0	0	0	0	0	0
O=C(Cc1cccs1)Nc1nnc(Cc2ccccc2)s1	0	0	0	0	0	0
O=C(Nc1ccc(F)cc1)Nc1csc2ccccc12	0	0	0	0	0	0
CCOC(=O)C1(CCc2ccccc2)CCN(C(=O)Cc2nonc2C)CC1	0	0	0	0	0	0
COc1ccccc1N(C)S(=O)(=O)c1ccc(Cl)c(C(=O)NNC(=O)c2ccccc2O)c1	0	0	0	0	0	0
Cc1cc(/C=C\c2ccc3cc(N(C)C)ccc3[n+]2C)c(C)n1-c1ccccc1	51	80	-	-	-	54
O=C(CN1C(=O)C(=O)c2ccccc21)OCN1C(=O)c2ccccc2C1=O	0	44	0	0	0	0
COc1ccc(/C=C2\SC(N)=NC2=O)cc1	-	-	0	0	0	-
SMILES	OX1R antag-1	OX1R antag-2	TAAR1 antag	TAAR1 agonist	GPR7 antag	CHO parental Ca
C=CCc1cccc(/C=N/NC(=O)CCC(=O)Nc2ccc(C)cc2)c1O	0	0	0	0	0	0
NC(=O)c1ccc(Nc2nc(C(N)COCc3ccccc3)cs2)cc1 (centres undefined)	-	-	0	0	-	-
CCCc1nnc(NC(=O)C2CC(=O)N(CCc3ccc(F)cc3)C2)s1 (centres undefined)	0	0	0	0	0	0
Cn1nnnc1SCC(=O)N1CCN(c2ccc(Cl)cc2)CC1	0	0	0	0	15.8	0
CC(=O)c1ccc(OCC(=O)Nc2ccccc2N2CCCC2)cc1	0	0	0	0	0	0
COc1ccc(CCn2c(=N)c(C(=O)NCC3CCCO3)cc3c(=O)n4cccc(C)c4nc32)cc1 (centres undefined)	0	35.0	0	0	0	0
Cc1cc(C)c(S(=O)(=O)N2CCN(C(=O)c3cc(=O)[nH]c4ccccc34)CC2)c(C)c1	0	0	52	43	-	0
COc1ccc(NC(=O)C(=O)Nc2cccc3cccnc23)c(OC)c1	0	0	0	0	0	0
O=C(CC(C(=O)O)P(=O)(c1ccccc1)c1ccccc1)c1ccccc1 (centres undefined)	0	0	0	0	0	0

Source: PubChem (The Scripps Research Institute Molecular Screening Center)
